# PPC-1+TRAIL kill: compounds killing PPC-1 cancer cells with TRAIL present (potentiator screen, no TRAIL-free arm); PPC-1 cells + TRAIL, ATPLite viability luminescence; cell killing (% activity), % at 4 µM or 5 µM; 220,000 tested, 0.41% active; AID 1443;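 active means cell killing above 50% in the first pass at 4 µM, then a duplicate retest at 5 µM averaging 50% or more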
# FLuc inhib CS: Photinus pyralis luciferase inhibition counter-screen; P08659; ATPLite firefly luciferase biochemical luminescence, 10 min; inhibition, % at 10 µM; 200,000 tested, 1.5% active; AID 1006;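 active means inhibition above about 50% when tested at 10 µM, limit read from the data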
# Target sequence (P08659 whole entry, looked up): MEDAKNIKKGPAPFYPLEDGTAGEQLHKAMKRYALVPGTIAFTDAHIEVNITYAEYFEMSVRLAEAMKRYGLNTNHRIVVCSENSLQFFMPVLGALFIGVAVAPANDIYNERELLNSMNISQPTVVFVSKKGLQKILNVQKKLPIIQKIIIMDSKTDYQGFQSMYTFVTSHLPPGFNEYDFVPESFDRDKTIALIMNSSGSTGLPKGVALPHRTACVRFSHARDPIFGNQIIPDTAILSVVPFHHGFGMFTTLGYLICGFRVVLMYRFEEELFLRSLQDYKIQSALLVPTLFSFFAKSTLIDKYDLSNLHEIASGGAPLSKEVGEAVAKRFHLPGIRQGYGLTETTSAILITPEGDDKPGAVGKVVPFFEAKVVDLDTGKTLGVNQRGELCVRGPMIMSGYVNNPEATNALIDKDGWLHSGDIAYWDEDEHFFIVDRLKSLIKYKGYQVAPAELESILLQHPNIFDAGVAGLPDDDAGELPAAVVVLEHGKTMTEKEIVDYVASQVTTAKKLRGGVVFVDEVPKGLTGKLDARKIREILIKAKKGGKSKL
# FLuc stim CS: firefly luciferase counter-screen for stimulation assays; P08659; ATPlite luciferase biochemical, luminescence, 10 min; 0 = ATP-free wells, 1 = DMSO control; activation factor at 10 µM; 200,000 tested, under 10 active; AID 1027;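 active means luciferase activation factor, scaled between plate controls, of at least 2 with compound at 10 µM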
#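 Assay system: Luciferase/luciferin reagent mix; Medium: PBS as buffer for the ATP substrate; Dosing: test compounds dosed from 2 mM stocks in 100% DMSO; Times: 10 min, room temperature; Signal: luminescence from luciferase reaction; Read-out: luciferase activation; Controls: No-ATP low control, compound-free enzyme-plus-ATP high control.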
# C8 TRAIL sens: caspase-8 TRAIL sensitization | NB7+C8 cells + TRAIL, ATPlite viability luminescence | inhibition (viability loss, TRAIL sensitization), % at 10 µM | 360,000 tested, 1% active | AID 624354;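 active means compounds causing at least 50% loss of cell viability in the single-dose screen, relative to plate controls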
# HSP90 inh: inhibitors of HSP90 luciferase refolding in rabbit reticulocyte lysate; luciferase refolding luminescence, 3 h; inhibition, % at 5.6 µM; 290,000 tested, 0.91% active; AID 1789;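 active means inhibition above the screen-wide mean plus 3 SD, computed separately per campaign, cut at about 16% in these data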;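 further: inhibitors lower the luminescence because luciferase stays unfolded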
# HSP90 confirm: confirmation of HSP90 inhibitors; shares compounds with HSP90 inh; rabbit reticulocyte lysate, luciferase refolding luminescence, 3 h; inhibition, % at 5.9 µM; 2,300 tested, 64% active; in the data active means inhibition above about 18%
# luciferase ctr: blocks native firefly luciferase in HSP90 counter-screen. 2,300 tested, 48% active. inhibition, % at 5.9 µM. shares compounds with HSP90 inh. purified native firefly luciferase, luminescence;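 active means inhibition above the mean inhibition of all tested sample wells plus 3 SD, cut at about 10% in these data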
# Numbers stand for hits; n = inactive; x = not tested or not shown. In the library only some 2% were active in any assay of this set; here they are far more common.
SMILES,PPC-1+TRAIL kill,FLuc inhib CS,FLuc stim CS,C8 TRAIL sens,HSP90 inh,HSP90 confirm,luciferase ctr
CC(=O)N(/N=C1\Sc2ccccc2C1=O)c1cccc(C)c1,n,n,n,n,40,76,n
CCN(CC(=O)N1CCCC1)S(=O)(=O)c1ccc(OC)cc1,x,x,x,n,n,x,x
Cc1nc(NC(=O)/C=C/c2ccccc2)sc1C(=O)Nc1ccccc1Cl,n,n,n,n,27.1,54.3,n
Cc1cc(N2CC(C)OC(C)C2)nc2ccccc12 (centres undefined),n,n,n,n,n,x,x
Cc1c(CC(=O)O)c(=O)oc2cc(OCc3ccc(F)cc3F)ccc12,x,x,x,n,n,x,x
COc1ccc(C(C[N+](=O)[O-])c2c(C)[nH]n(-c3ccccc3)c2=O)cc1 (centres undefined),x,x,x,n,26,50,n
Cc1ccccc1C(=O)Nc1ccccc1C(=O)N/N=C\c1ccco1,n,n,n,n,n,x,x
O=c1cc(-c2ccc(Cl)cc2)[nH][nH]1,n,n,n,n,29,n,n
CCN(CC)CCN(C(=O)c1ccc2ncsc2c1)c1nc2cc3c(cc2s1)OCO3,x,x,x,n,34,34,16
c1coc(CNc2nc(-c3cccs3)cs2)c1,n,n,n,n,18,n,n
O=[N+]([O-])c1ccc(COc2ccccc2CN2CCCCC2)cc1,x,x,x,n,x,x,x
COc1ccc2c(c1)Cc1sc(NC(C)=O)nc1-2,n,n,n,n,32,n,n
O=C(c1ccc(Cl)cc1)C1CCN(C(=O)c2ccc(F)cc2)CC1,x,x,x,n,n,x,x
COc1ccc(NC(=O)CSc2nncc3ccccc23)cc1,n,n,n,n,n,x,x
Cc1ccc(-n2c(C)cc(C(=O)CSc3n[nH]c(N)n3)c2C)cc1,n,n,n,n,n,x,x
COC1=C/C(=C/c2c(O)c(C#N)c3ccccn23)C=CC1=O,n,x,x,n,26,n,n
CN=c1scc(-c2ccccc2F)n1/N=C/c1ccc(O)c(O)c1O,n,98,n,84,22,92,89
COc1cc(/C=N/Nc2ccc(Cl)c(C(=O)O)c2)ccc1OC(=O)c1ccccc1F,x,x,x,n,54,80,n
C/C(=N\Nc1nncc2ccccc12)c1cccc(OC(F)F)c1,x,x,x,81,25,40,23
CCOC(=O)c1ccc(-c2c(-c3ccc4c(c3)OCO4)noc2C)cc1F,x,x,x,n,17,n,n
O=C(Nc1nc2ccccc2[nH]1)c1ccc(OC(F)F)cc1,x,x,x,83,37,58,53
O=C(O)c1ccccc1-c1ccccc1C(=O)Nc1ccc2c(c1)CCC2,x,x,x,n,n,x,x
CC(=O)CC(=O)Nc1nc(C)cc(C)n1,n,n,n,n,27,n,n
CCOc1ccc(C(=O)Nc2nc3ccccc3[nH]2)cc1OCC,n,n,n,n,n,x,x
CCCCOC(=O)Nc1nnc(CC)s1,n,n,n,n,28.7,n,n
SMILES,PPC-1+TRAIL kill,FLuc inhib CS,FLuc stim CS,C8 TRAIL sens,HSP90 inh,HSP90 confirm,luciferase ctr
COc1ccc(OC)c2c1C(=O)c1ccccc1C2=O,n,n,n,x,n,x,x
O=C(Nc1nnc([C@H]2C[C@H](O)[C@@H](CO)O2)s1)NC1CCCCC1,x,x,x,n,x,x,x
CC(C(=O)O)c1ccc(N2Cc3ccccc3C2=O)cc1 (centres undefined),n,62,n,n,27,36,32
O=C(O)c1ccc(/C=C/c2nc3ccccc3c(=O)[nH]2)cc1,x,x,x,n,n,x,x
Cc1cccc(OCCCC(=O)Nc2ccc(S(=O)(=O)Nc3ncccn3)cc2)c1C,x,x,x,n,25,n,n
COc1ccc(S(=O)(=O)CC2(O)CCN(C(=O)CC(C)C)CC2)cc1,n,n,n,n,n,x,x
COc1ccc(NC(=O)CSc2nc3c(sc4ccccc43)c(=O)n2CCCN2CCCC2)cc1,x,x,x,n,n,x,x
CSCC[C@H]1COC[C@@H](Cc2ccccc2)N1c1ccccc1,x,x,x,n,x,x,x
CC1Oc2ccccc2C=C1/C=N/Nc1ccc(C(=O)O)cc1 (centres undefined),n,x,x,n,34,41,25
Cc1cc(C)c2nc(NC(=O)c3ccco3)sc2c1,x,x,x,n,18,39,33
CCOc1ccc(Nc2nc(N)c3ccccc3n2)cc1,x,x,x,86.1,59.7,74.2,61.0
COc1cc(N=Nc2c(O)c3ccccc3[nH]c2=O)c(OC)cc1N=Nc1ccccc1,n,x,x,n,n,n,n
Cc1c(C(=O)Nc2cnccn2)oc2ccccc12,n,n,n,n,n,x,x
O=c1cc(-c2cccc([N+](=O)[O-])c2)[nH][nH]1,n,n,n,n,24,n,n
CCc1ccc(C2CC(c3ccco3)=NN2S(C)(=O)=O)cc1 (centres undefined),n,n,n,n,18,22,13
COc1ccc(N(CC(=O)NCc2ccc(F)cc2)C(=O)Cn2nnc(-c3ccc(C)o3)n2)cc1OC,x,x,x,n,49.1,n,n
Cn1ccnc1SCc1cn2cc(Br)ccc2n1,n,n,n,n,18,40,34
Cc1nnc(N/N=C/c2c(Cl)cccc2Cl)n1N,n,n,n,n,19,n,n
O=C(Cc1ccccc1)NNc1ccc2ccccc2c1,n,n,n,n,39,n,n
O=[N+]([O-])c1ccccc1COc1ccc(Cl)c2cccnc12,x,x,x,n,21,48,32
COC(=O)c1sc(NC(=O)c2ccco2)nc1C,n,n,n,n,n,x,x
O=C(CSc1nnc(NC(=O)Cc2ccccc2)s1)NCC1CCCO1 (centres undefined),n,n,n,n,n,x,x
COc1cccc(OCc2cc(/C=N/Nc3ccc(C(=O)O)cc3)ccc2OC)c1,n,x,x,n,55,66,56
Cc1cn([C@H](C(=O)NCCCCCCCCCCC(=O)N2CCN(C(=O)OC(C)(C)C)CC2)[C@@H](C)O)nn1,x,x,x,n,x,x,x
Cc1oc(-c2ccc3c(c2)OCCO3)cc1C(=O)NC(CCC(=O)O)C(=O)O (centres undefined),n,n,n,n,64,77,33
SMILES,PPC-1+TRAIL kill,FLuc inhib CS,FLuc stim CS,C8 TRAIL sens,HSP90 inh,HSP90 confirm,luciferase ctr
COc1ccc(-c2nc3ccc([N+](=O)[O-])cc3[nH]2)cc1,n,n,n,n,n,x,x
N#Cc1cc2c(nc1SCC(=O)N1CCOCC1)CCCCC2,n,n,n,n,54,n,n
COc1ccc(C(C(=O)NC(C)(C)C)n2c(-c3ccc(C(F)(F)F)cc3)nc3ccccc32)cc1 (centres undefined),x,x,x,n,x,x,x
CC(=O)Nc1nc2cc(N)ccc2s1,x,x,x,n,x,x,x
Cc1ccc(OCc2ccc(C(=O)O)o2)c([N+](=O)[O-])c1,n,n,n,n,20,44,n
CC(C)(C)c1nnc(NC(=O)c2ccc(Cl)nc2)s1,n,n,n,n,n,x,x
